# Measured values reported in ChEMBL document CHEMBL3616437, “Thiazole compounds with activity against Cryptococcus gattii and Cryptococcus neoformans in vitro” (Eur J Med Chem, 2015).
# Experiments:
# Cryptococcus neoformans [1] = assay: Antifungal activity against Cryptococcus neoformans ATCC 24067 after 48 to 72 hrs by broth microdilution method; assay type: functional
# Summary of the method: (§1)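 CLSI M27-A3 broth microdilution. Isolates subcultured twice on SDA, 48 h at 35°C. Saline suspension adjusted to 70% transmittance at 530 nm, then diluted to 1-5 x10^3 cells/mL in RPMI with L-glutamine, 0.165 M MOPS, pH 7.0. Compounds in DMSO, tested at […]. 35°C for 48-72 h. MIC read visually as the lowest concentration giving an optically clear well.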
# Vero = assay: Cytotoxicity against African green monkey Vero cells assessed as cell viability measured after 48 hrs by MTT assay; assay type: cell-based; details: Chlorocebus sabaeus
# Summary of the method: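 VERO cells in D-MEM with 5% FBS, used up to 20 passages. Seeded 1 x 10^4 cells/well, pre-incubated 24 h at 37°C. Exposed 48 h at 37°C, 5% CO2, to eight nonserial dilutions from 100 to 0.0128 µM, with 0.5% DMSO control. MTT reduction read-out, corrected for background and blank. IC50 reported as median with 95% CI. Triplicate, two independent experiments.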
# [2] = Cytotoxicity against C57BL/6 mouse peritoneal macrophages assessed as cell viability measured after 48 hrs by MTT assay; assay type: cell-based; details: C57BL/6, Peritoneal macrophage cell
# Summary of the method: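 Thioglycollate-elicited peritoneal macrophages from male C57BL/6 mice, 6–8 weeks old, in RPMI with 10% FBS. Seeded 1 x 10^5 cells/well, pre-incubated 24 h at 37°C. Exposed 48 h at 37°C, 5% CO2, to eight nonserial dilutions from 100 to 0.0128 µM, with 0.5% DMSO control. MTT read-out, % inhibition versus DMSO control. IC50 reported as median with 95% CI. Triplicate, two independent experiments.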
# [3] = Selectivity index, ratio of IC50 for African green monkey Vero cells to MIC for Cryptococcus neoformans ATCC 24067; assay type: toxicity, cell-based
# [4] = Selectivity index, ratio of IC50 for C57BL/6 mouse peritoneal macrophages to MIC for Cryptococcus neoformans ATCC 24067
# Summary of the method: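 SI = IC50/MIC. Thioglycollate-elicited peritoneal macrophages from C57BL/6 mice are seeded at 1 x 10^5/well. They are exposed for 48 h at 37°C to eight concentrations from 100 to 0.0128 µM. Viability read by MTT versus 0.5% DMSO control, triplicate in two experiments.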
# [5] = system: Cryptococcus bacillisporus; assay: Antifungal activity against Cryptococcus gattii ATCC 32608 after 48 to 72 hrs by broth microdilution method; assay type: functional
# Summary of the method: (§2)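 CLSI M27-A3 broth microdilution in RPMI with L-glutamine, buffered to pH 7.0 with 0.165 M MOPS. Colonies grown twice on SDA, 48 h at 35°C. Inoculum set to 70% transmittance at 530 nm, then diluted to 1-5 x10^3 cells/mL. Test agents dissolved in DMSO, serially diluted, tested at 0.1 to 62.5 µM. Plates held at 35°C for 48-72 h. MIC is the lowest concentration giving an optically clear well, read visually against drug-free growth controls.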
# [6] = system: Cryptococcus gattii species complex; assay: Antifungal activity against Cryptococcus gattii 23/10993 after 48 to 72 hrs by broth microdilution method; assay type: functional, Cryptococcus bacillisporus; summary of the method: as §2
# [7] = system: Cryptococcus gattii species complex; assay: Antifungal activity against Cryptococcus gattii L28/02 after 48 to 72 hrs by broth microdilution method; assay type: functional, Cryptococcus bacillisporus; summary of the method: as §2
# [8] = system: Cryptococcus gattii species complex; assay: Antifungal activity against Cryptococcus gattii 547/OTTI-97-PI-10 after 48 to 72 hrs by broth microdilution method; assay type: functional, Cryptococcus bacillisporus; summary of the method: as §2
# [9] = system: Cryptococcus gattii species complex; assay: Antifungal activity against Cryptococcus gattii 135L/03 after 48 to 72 hrs by broth microdilution method; assay type: functional, Cryptococcus bacillisporus; summary of the method: as §2
# [10] = system: Cryptococcus gattii species complex; assay: Antifungal activity against Cryptococcus gattii 196L/03 after 48 to 72 hrs by broth microdilution method; assay type: functional, Cryptococcus bacillisporus; summary of the method: as §2
# [11] = system: Cryptococcus gattii species complex; assay: Antifungal activity against Cryptococcus gattii L27/01 after 48 to 72 hrs by broth microdilution method; assay type: functional, Cryptococcus bacillisporus; summary of the method: as §2
# [12] = system: Cryptococcus gattii species complex; assay: Antifungal activity against Cryptococcus gattii ICB181 after 48 to 72 hrs by broth microdilution method; assay type: functional, Cryptococcus bacillisporus; summary of the method: as §2
# [13] = system: Cryptococcus gattii species complex; assay: Antifungal activity against Cryptococcus gattii L24/01 after 48 to 72 hrs by broth microdilution method; assay type: functional, Cryptococcus bacillisporus; summary of the method: as §2
# [14] = system: Cryptococcus gattii species complex; assay: Antifungal activity against Cryptococcus gattii LMM818 after 48 to 72 hrs by broth microdilution method; assay type: functional, Cryptococcus bacillisporus; summary of the method: as §2
# [15] = system: Cryptococcus gattii species complex; assay: Antifungal activity against Cryptococcus gattii 1913ER after 48 to 72 hrs by broth microdilution method; assay type: functional, Cryptococcus bacillisporus; summary of the method: as §2
# Cryptococcus neoformans [16] = assay: Antifungal activity against Cryptococcus neoformans ATCC 28957 after 48 to 72 hrs by broth microdilution method; assay type: functional; summary of the method: as §1
# Cryptococcus neoformans [17] = assay: Antifungal activity against Cryptococcus neoformans ATCC 62066 after 48 to 72 hrs by broth microdilution method; assay type: functional
# Cryptococcus neoformans [18] = assay: Antifungal activity against Cryptococcus neoformans CN31 after 48 to 72 hrs by broth microdilution method; assay type: functional; summary of the method: as §1
# Cryptococcus neoformans [19] = assay: Antifungal activity against Cryptococcus neoformans 96806 after 48 to 72 hrs by broth microdilution method; assay type: functional; summary of the method: as §1
# Cryptococcus neoformans [20] = assay: Antifungal activity against Cryptococcus neoformans 5396 after 48 to 72 hrs by broth microdilution method; assay type: functional; summary of the method: as §1
# Cryptococcus neoformans [21] = assay: Antifungal activity against Cryptococcus neoformans LMM820 after 48 to 72 hrs by broth microdilution method; assay type: functional; summary of the method: as §1
# Cryptococcus neoformans [22] = assay: Antifungal activity against Cryptococcus neoformans F10 after 48 to 72 hrs by broth microdilution method; assay type: functional; summary of the method: as §1
# Cryptococcus neoformans [23] = assay: Antifungal activity against Cryptococcus neoformans 28JF after 48 to 72 hrs by broth microdilution method; assay type: functional; summary of the method: as §1
# Cryptococcus neoformans [24] = assay: Antifungal activity against Cryptococcus neoformans VM-MCMMPI after 48 to 72 hrs by broth microdilution method; assay type: functional; summary of the method: as §1
# Cryptococcus neoformans [25] = assay: Antifungal activity against Cryptococcus neoformans 27JF after 48 to 72 hrs by broth microdilution method; assay type: functional; summary of the method: as §1
# Cryptococcus neoformans [26] = assay: Antifungal activity against Cryptococcus neoformans WP after 48 to 72 hrs by broth microdilution method; assay type: functional; summary of the method: as §1
compound,measurement,setting,value
C(=N\Nc1nc(-c2ccccc2)cs1)/C1CCCCC1,MIC,Cryptococcus neoformans [1],0.9 µM
same,IC50,Vero,> 100 µM
same,IC50,[2],> 100 µM
same,selectivity ratio,[3],111
same,Ratio,[4],111
same,MFC,[5],1.9 µM
same,MIC,[5],1.4 µM
same,MFC,[6],7.8 µM
same,MIC,[6],1.9 µM
same,MFC,[7],7.8 µM
same,MIC,[7],1.9 µM
same,MFC,[8],7.8 µM
same,MIC,[8],1.9 µM
same,MFC,[9],3.9 µM
same,MIC,[9],1.9 µM
same,MFC,[10],3.9 µM
same,MIC,[10],1.4 µM
same,MFC,[11],1.9 µM
same,MIC,[11],1 µM
same,MFC,[12],3.9 µM
same,MIC,[12],0.7 µM
same,MFC,[13],3.9 µM
same,MIC,[13],1.4 µM
same,MFC,[14],3.9 µM
same,MIC,[14],2.2 µM
same,MFC,[15],7.8 µM
same,MIC,[15],1.4 µM
same,MFC,Cryptococcus neoformans [16],7.8 µM
same,MIC,Cryptococcus neoformans [16],1.2 µM
same,MFC,Cryptococcus neoformans [17],7.8 µM
same,MIC,Cryptococcus neoformans [17],1.2 µM
same,MFC,Cryptococcus neoformans [18],1.9 µM
same,MIC,Cryptococcus neoformans [18],1.4 µM
same,MFC,Cryptococcus neoformans [19],3.9 µM
same,MIC,Cryptococcus neoformans [19],1.9 µM
same,MFC,Cryptococcus neoformans [20],1.9 µM
same,MIC,Cryptococcus neoformans [20],1.4 µM
same,MFC,Cryptococcus neoformans [21],1.9 µM
same,MIC,Cryptococcus neoformans [21],1.7 µM
same,MFC,Cryptococcus neoformans [22],3.9 µM
same,MIC,Cryptococcus neoformans [22],1.7 µM
same,MFC,Cryptococcus neoformans [23],7.8 µM
same,MIC,Cryptococcus neoformans [23],2.7 µM
same,MFC,Cryptococcus neoformans [24],3.9 µM
same,MIC,Cryptococcus neoformans [24],1.4 µM
same,MFC,Cryptococcus neoformans [25],7.8 µM
same,MIC,Cryptococcus neoformans [25],2.4 µM
same,MFC,Cryptococcus neoformans [26],3.9 µM
same,MIC,Cryptococcus neoformans [26],2.2 µM
COc1ccc(-c2csc(N/N=C(\C)CCO)n2)cc1,MIC,Cryptococcus neoformans [1],0.45 µM
same,IC50,Vero,> 100 µM
same,IC50,[2],> 100 µM
same,selectivity ratio,[3],111
same,Ratio,[4],222
same,MFC,[5],3.9 µM
same,MIC,[5],1.4 µM
same,MFC,[6],3.9 µM
same,MIC,[6],1.4 µM
same,MFC,[7],3.9 µM
same,MIC,[7],1.4 µM
same,MFC,[8],3.9 µM
same,MIC,[8],1.7 µM
same,MFC,[9],3.9 µM
same,MIC,[9],0.9 µM
same,MFC,[10],3.9 µM
same,MIC,[10],1.4 µM
same,MFC,[11],1.9 µM
same,MIC,[11],0.8 µM
same,MFC,[12],1.9 µM
same,MIC,[12],0.7 µM
same,MFC,[13],3.9 µM
same,MIC,[13],1.4 µM
same,MFC,[14],3.9 µM
same,MIC,[14],1.4 µM
same,MFC,[15],1.9 µM
same,MIC,[15],0.9 µM
same,MFC,Cryptococcus neoformans [16],3.9 µM
same,MIC,Cryptococcus neoformans [16],0.6 µM
same,MFC,Cryptococcus neoformans [17],15.6 µM
same,MIC,Cryptococcus neoformans [17],0.6 µM
same,MFC,Cryptococcus neoformans [18],7.8 µM
same,MIC,Cryptococcus neoformans [18],0.5 µM
same,MFC,Cryptococcus neoformans [19],3.9 µM
same,MIC,Cryptococcus neoformans [19],0.9 µM
same,MFC,Cryptococcus neoformans [20],3.9 µM
same,MIC,Cryptococcus neoformans [20],0.5 µM
same,MFC,Cryptococcus neoformans [21],3.9 µM
same,MIC,Cryptococcus neoformans [21],0.5 µM
same,MFC,Cryptococcus neoformans [22],3.9 µM
same,MIC,Cryptococcus neoformans [22],0.7 µM
same,MFC,Cryptococcus neoformans [23],3.9 µM
same,MIC,Cryptococcus neoformans [23],0.6 µM
same,MFC,Cryptococcus neoformans [24],3.9 µM
same,MIC,Cryptococcus neoformans [24],0.5 µM
same,MFC,Cryptococcus neoformans [25],7.8 µM
same,MIC,Cryptococcus neoformans [25],1.2 µM
same,MFC,Cryptococcus neoformans [26],3.9 µM
same,MIC,Cryptococcus neoformans [26],0.9 µM
